Measurements as given in ChEMBL document CHEMBL1158537, “Antibacterial activities of aminoglycoside antibiotics-derived cationic amphiphiles. Polyol-modified neomycin B-, kanamycin A-, amikacin-, and neamine-based amphiphiles with potent broad spectrum antibacterial activity” (2010).
Values after ≈ are worked out from the molar mass of the structure shown.

What was measured:
[1] = system: Staphylococcus epidermidis; test: Antibacterial activity against methicillin-resistant Staphylococcus epidermidis ATCC 14990 after 24 hrs by macrobroth dilution method; format: functional; conditions: ATCC 14990, 24 h
[2] = system: Staphylococcus epidermidis; test: Antibacterial activity against Staphylococcus epidermidis […] after 24 hrs by macrobroth dilution method; format: functional
Summary of the method: (§1)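 Broth macrodilution was run following CLSI methodology against ATCC reference strains and clinical isolates from the Canadian Intensive Care Unit (CAN-ICU) study, with Gram-positive and Gram-negative organisms tested. The value is the minimum inhibitory concentration, reported in μg/mL.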

Staphylococcus aureus [3] = test: Antibacterial activity against Staphylococcus aureus ATCC 29213 after 24 hrs by macrobroth dilution method; format: functional; conditions: ATCC 29213, 24 h
Summary of the method: (§2)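 Reference strains from the American Type Culture Collection were tested by broth macrodilution following CLSI methodology. The read-out was the minimum inhibitory concentration, reported in μg/mL. The same method was used for the Gram-positive and Gram-negative organisms.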

Escherichia coli [4] = test: Antibacterial activity against Escherichia coli ATCC 25922 after 24 hrs by macrobroth dilution method; format: functional; conditions: ATCC 25922, 24 h; summary of the method: as §2
Pseudomonas aeruginosa [5] = test: Antibacterial activity against Pseudomonas aeruginosa ATCC 27853 after 24 hrs by macrobroth dilution method; format: functional; conditions: ATCC 27853, 24 h; summary of the method: as §1
Acinetobacter baumannii = test: Antibacterial activity against Acinetobacter baumannii CAN-ICU 63169 after 24 hrs by macrobroth dilution method; format: functional; conditions: CAN-ICU 63169, 24 h; summary of the method: as §1
Staphylococcus aureus [6] = test: Antibacterial activity against methicillin-resistant Staphylococcus aureus ATCC 33592 after 24 hrs by macrobroth dilution method; format: functional; conditions: ATCC 33592, 24 h; summary of the method: as §2
Escherichia coli [7] = test: Antibacterial activity against Escherichia coli CAN-ICU 63074 after 24 hrs by macrobroth dilution method; format: functional; conditions: CAN-ICU 63074, 24 h; summary of the method: as §1
Streptococcus pneumoniae = test: Antibacterial activity against Streptococcus pneumoniae ATCC 49619 after 24 hrs by macrobroth dilution method; format: functional; conditions: ATCC 49619, 24 h; summary of the method: as §1
Pseudomonas aeruginosa [8] = test: Antibacterial activity against Pseudomonas aeruginosa CAN-ICU 62308 after 24 hrs by macrobroth dilution method; format: functional; conditions: CAN-ICU 62308, 24 h; summary of the method: as §1
[9] = system: Stenotrophomonas maltophilia; test: Antibacterial activity against Stenotrophomonas maltophilia CAN-ICU 62585 after 24 hrs by macrobroth dilution method; format: functional; conditions: CAN-ICU 62585, 24 h; summary of the method: as §1
Escherichia coli [10] = test: Antibacterial activity against gentamicin-resistant Escherichia coli ATCC 6174 after 24 hrs by macrobroth dilution method; format: functional; conditions: ATCC 6174, 24 h; summary of the method: as §2
Klebsiella pneumoniae = test: Antibacterial activity against Klebsiella pneumoniae ATCC 13883 after 24 hrs by macrobroth dilution method; conditions: ATCC 13883, 24 h

Row | SMILES | MIC [1] | MIC [2] | MIC (Staphylococcus aureus [3]) | MIC (Escherichia coli [4]) | MIC (Pseudomonas aeruginosa [5]) | MIC (Acinetobacter baumannii) | MIC (Staphylococcus aureus [6]) | MIC (Escherichia coli [7]) | MIC (Streptococcus pneumoniae) | MIC (Pseudomonas aeruginosa [8]) | MIC [9] | MIC (Escherichia coli [10]) | MIC (Klebsiella pneumoniae)
1 | NC[C@@H]1O[C@H](O[C@H]2[C@@H](OC(=O)Nc3ccc(Cl)cc3)[C@H](O[C@@H]3[C@@H](OC(=O)Nc4ccc(Cl)cc4)[C@H](N)C[C@H](N)[C@H]3O[C@H]3O[C@H](CN)[C@@H](OC(=O)Nc4ccc(Cl)cc4)[C@H](OC(=O)Nc4ccc(Cl)cc4)[C@H]3N)O[C@@H]2COC(=O)Nc2ccc(Cl)cc2)[C@H](N)[C@@H](OC(=O)Nc2ccc(Cl)cc2)[C@@H]1OC(=O)Nc1ccc(Cl)cc1.O=C(O)C(F)(F)F | 32 µg/mL | 16 µg/mL | 64 µg/mL | > 256 µg/mL | > 256 µg/mL | > 256 µg/mL | 64 µg/mL | 256 µg/mL | 128 µg/mL | 256 µg/mL | 128 µg/mL | > 256 µg/mL | 256 µg/mL
2 | NC[C@H]1O[C@H](O[C@H]2[C@H](OC(=O)Nc3ccccc3)[C@@H](OC(=O)Nc3ccccc3)[C@H](N)C[C@@H]2N)[C@H](N)[C@@H](OC(=O)Nc2ccccc2)[C@@H]1OC(=O)Nc1ccccc1.O=C(O)C(F)(F)F | 8 µg/mL | 8 µg/mL | 16 µg/mL | 32 µg/mL | 128 µg/mL | 256 µg/mL | 16 µg/mL | 32 µg/mL | > 256 µg/mL | 128 µg/mL | 64 µg/mL | 32 µg/mL | 64 µg/mL
3 | NC[C@@H]1O[C@H](O[C@H]2[C@@H](OC(=O)Nc3ccccc3)[C@H](O[C@@H]3[C@@H](OC(=O)Nc4ccccc4)[C@H](N)C[C@H](N)[C@H]3O[C@H]3O[C@H](CN)[C@@H](OC(=O)Nc4ccccc4)[C@H](OC(=O)Nc4ccccc4)[C@H]3N)O[C@@H]2COC(=O)Nc2ccccc2)[C@H](N)[C@@H](OC(=O)Nc2ccccc2)[C@@H]1OC(=O)Nc1ccccc1.O=C(O)C(F)(F)F | 0.5 µg/mL | 0.5 µg/mL | 1 µg/mL | 32 µg/mL | 256 µg/mL | 32 µg/mL | 1 µg/mL | 16 µg/mL | 16 µg/mL | 128 µg/mL | 4 µg/mL | 16 µg/mL | 256 µg/mL
4 | NC[C@@H]1O[C@@H](O[C@H]2[C@H](O)[C@@H](O[C@H]3O[C@H](CO)[C@@H](O)[C@H](N)[C@H]3O)[C@H](N)C[C@@H]2N)[C@@H](O)[C@H](O)[C@H]1O [KANAMYCIN A] | 128 µg/mL (≈ 264 µM) | 2 µg/mL (≈ 4.13 µM) | 4 µg/mL (≈ 8.26 µM) | 8 µg/mL (≈ 16.5 µM) | > 512 µg/mL | 32 µg/mL (≈ 66 µM) | > 512 µg/mL | 32 µg/mL (≈ 66 µM) | 8 µg/mL (≈ 16.5 µM) | > 512 µg/mL | > 512 µg/mL | 16 µg/mL (≈ 33 µM) | 1 µg/mL (≈ 2.06 µM)
